Test results published in ChEMBL document CHEMBL4028854, “Iminothioethers as Hydrogen Sulfide Donors: From the Gasotransmitter Release to the Vascular Effects” (J Med Chem, 2017).
Blank lines part the entries; values can stand above or below the compound they belong to. Active and inactive are the calls of the source. No cut-off for these calls is given here.

Experiments:
[1] = tested on: Thoracic aorta; test: Vasorelaxing effect in endothelium-denuded Wistar rat thoracic aorta ring assessed as reduction in KCl-induced contractile tone at 1 mM relative to KCl; format: functional
[2] = tested on: Thoracic aorta; test: Vasorelaxing effect in endothelium-denuded Wistar rat thoracic aorta ring assessed as reduction in KCl-induced contractile tone; format: functional, tissue-based
[3] = tested on: HSMC; test: Induction of membrane hyperpolarization in HSMC at 10 uM measured every 2.5 mins for 40 mins by DiBac4(3) dye based spectrofluorometric method; format: functional, cell-based; settings: Homo sapiens
Method in brief: (§1)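 Human aortic smooth muscle cells were grown in Medium 231 with SMGS at 37 °C, 5% CO2, and seeded at 72×10^3/well on gelatin 24 h before use. Cells were loaded 1 h with DiBac4(3) 2.5 µM in HEPES buffer, pH 7.4, at room temperature. Fluorescence (ex 488/em 520 nm) was read every 2.5 min for 40 min. (Ft-F0)/F0 was calculated, and AUC expressed as % of the NS1619 10 µM response. Six experiments ×6 replicates.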

[4] = tested on: Rattus norvegicus; test: Antihypertensive activity in Wistar rat model of L-NAME-induced hypertension assessed as decrease in basal systolic blood pressure at 133 umol/kg, ip measured at 5 mins interval for 30 mins relative to control; format: functional; parameters: scale not given: the % may be the effect or the level left
Method in brief: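 Male 12-week-old normotensive Wistar rats (250 g), anaesthetized with sodium thiopental 60 mg/Kg. Tails warmed under an IR lamp for 15 min, and systolic pressure read by tail-cuff. Baseline taken, then L-NAME 100 mg/Kg i.p. given and pressure monitored 20 min. Test agent given i.p. in DMSO vehicle (0.33 ml/Kg). Read-outs taken every 5 min over 30 min and averaged, as % of the L-NAME-raised Psys. 6 rats/group.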

[5] = Drug metabolism in HSMC assessed as H2S release at 300 uM by WSP1/propidium iodide staining based fluorescence microscopic method; format: ADME, cell-based; settings: human
Method in brief: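 HASMCs on gelatine-coated culture slides were loaded with 100 µM WSP-1 for 30 min, then incubated with compound in HEPES-buffered saline for 1 h. Cells were washed, fixed in Bouin solution for 10 min, washed twice and counterstained with propidium iodide for nuclei. Green WSP-1 fluorescence was examined by fluorescence microscopy.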

[6] = Drug metabolism in HSMC assessed as H2S release at 1 mM by WSP1 dye based spectrofluorometric method; format: ADME, cell-based; settings: human, 1000 µM, TDE = time-dependent effect
Method in brief: (§2)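 Human aortic smooth muscle cells were seeded on gelatin-coated slides (30000/well). After 24 h they were loaded with WSP-1 (100 µM) for 30 min, and the supernatant was replaced by compound in HEPES standard buffer (pH 7.4). Fluorescence (λ 465-515 nm) was followed for 1 h and expressed as fluorescence index. Reference donor was used at 300 µM. Data are mean ± SE.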

[7] = Induction of intracellular cGMP level in sodium nitroprusside pretreated HSMC at 300 uM after 20 mins by ELISA (reference value: 0.446 +/- 0.005 pmol/ml); format: functional, Homo sapiens
[8] = tested on: HSMC; test: Induction of membrane hyperpolarization in HSMC measured every 2.5 mins for 40 mins by DiBac4(3) dye based spectrofluorometric method; format: functional, cell-based; settings: Homo sapiens; method in brief: as §1
[9] = Induction of membrane hyperpolarization in HSMC at 1 mM measured every 2.5 mins for 40 mins by DiBac4(3) dye based spectrofluorometric method relative to NS1619; format: functional, Homo sapiens; method in brief: as §1
[10] = tested on: Heart; test: Protection against angiotensin2-induced reduction in coronary flow in Langendorff perfused Wistar rat heart assessed as increase in coronary flow at 300 uM after 20 mins relative to control; format: functional; parameters: scale not given: the % may be the effect or the level left
Method in brief: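 Langendorff-perfused hearts were equilibrated for 20 min. Coronary spasm was induced with angiotensin II 0.1 µM, kept in the perfusate throughout. Compound (300 µM) or vehicle was then added to the perfusate for 20 min. Coronary flow was expressed as % of the mean of three basal readings. Hearts from 6-9 animals/group; mean ± SE.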

[11] = tested on: HSMC; test: Induction of intracellular cGMP level in HSMC at 300 uM after 20 mins by ELISA; format: functional, cell-based; settings: Homo sapiens
[12] = Drug metabolism in HSMC assessed as H2S release at 300 uM by WSP1 dye based spectrofluorometric method; format: ADME, cell-based; settings: human
Method in brief: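 HASMCs seeded at 30000/well on gelatine-coated culture slides; after 24 h, loaded with 100 µM WSP-1 for 30 min. Dye solution replaced by compound in HEPES-buffered saline, pH 7.4, without added thiols. H2S-evoked fluorescence (λ 465–515 nm) was read by spectrofluorometer over 1 h and expressed as fluorescence index.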

[13] = Cytotoxicity in HSMC assessed as cell damage at 300 uM by propidium iodide staining based fluorescence microscopic method; settings: human
Method in brief: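 WSP-1-loaded human aortic smooth muscle cells were incubated with compound for 1 h. Cells were then washed, fixed in Bouin solution for 10 min, and washed twice. Nuclei were stained with propidium iodide, and slides were examined by fluorescence microscopy.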

[14] = Drug metabolism in HSMC assessed as H2S release by measuring increase in fluorescence intensity at 1 mM after 1 hr by WSP1 dye based spectrofluorometric method relative to DADS; format: ADME, cell-based; settings: human, 1000 µM; method in brief: as §2

Compound: O=c1[nH]c2cc(C(F)(F)F)ccc2n1-c1cc(C(F)(F)F)ccc1O
- Activity [3]: Active

Compound: COc1ccc(C(=S)NCc2ccccc2)cc1
- Emax at 1000 µM [1]: 96.8%
- IC50 [2]: 129 µM

Compound: Oc1ccc(C(=S)NCc2ccccc2)cc1
- Emax at 1000 µM [1]: 88.2%
- IC50 [2]: 347 µM

Compound: C=CCSSCC=C [DIALLYLDISULFIDE]
- Emax at 1000 µM [1]: 41.7%
- Activity [4]: 39%
- Drug metabolism [5]: Metabolite_Detected
- Drug metabolism [12]: Metabolite_Detected

Compound: N=C(SCc1ccc2ccccc2c1)c1cccs1
- Emax at 1000 µM [1]: 20.4%

The next lines start with results.

- IC50 [2]: 263 µM
Compound: N=C(SCc1ccccc1)c1cccs1
- Emax at 1000 µM [1]: 89.9%

- IC50 [2]: 162 µM
Compound: S=C(NCc1ccccc1)c1ccccc1
- Emax at 1000 µM [1]: 92.7%

- IC50 [2]: 240 µM
Compound: S=C(NCc1ccccc1)c1cccs1
- Emax at 1000 µM [1]: 91.7%

- IC50 [2]: 427 µM
Compound: N=C(SCc1ccccc1)c1ccccc1
- Emax at 1000 µM [1]: 86.5%

- IC50 [2]: 490 µM
Compound: N=C(SCc1ccccc1)c1ccc(O)cc1
- Emax at 1000 µM [1]: 82.1%

- Drug metabolism [5]: Metabolite_Detected
- Drug metabolism [6]: Tde
- IC50 [2]: 257 µM
Compound: COc1ccc(C(=N)SCc2ccccc2)cc1
- Emax at 1000 µM [1]: 89.9%
- Activity [4]: 36%
- Activity [7]: 0.489 pmol/mL
- Activity [8]: Dose-dependent effect
- Activity [9]: 149%
- Activity [10]: <=165%
- Activity [11]: inactive

- Drug metabolism [6]: Tde
- IC50 [2]: 631 µM
- fold change (FC) [14]: 50
Compound: N=C(Sc1ccccc1)c1cccs1
- Emax at 1000 µM [1]: 99.7%
- Activity [4]: inactive
- Activity [7]: 0.667 pmol/mL
- Activity [13]: Toxic
- Activity [8]: Dose-dependent effect
- Activity [9]: 36%
- Activity [10]: inactive
- Activity [11]: inactive
